Laboratory results: ChEMBL document CHEMBL1122180, “Potential histamine H2-receptor antagonists. 4. Benzylhistamines” (J Med Chem, 1982)
Active and inactive are the calls of the source. The rule behind the calls is not given here.

What was measured:
[1] = target: Histamine H1 receptor (Cavia porcellus) (UniProt P31389); assay: In vitro agonist activity against histamine H1-receptor in guinea pig ileum in the presence of atropine (0.5 uM) relative to histamine; -ve; <0.1% of histamine (781 uM/L); format: functional, tissue-based
Histamine H1 receptor (Cavia porcellus), sequence (P31389 whole entry, the tested form may be a part): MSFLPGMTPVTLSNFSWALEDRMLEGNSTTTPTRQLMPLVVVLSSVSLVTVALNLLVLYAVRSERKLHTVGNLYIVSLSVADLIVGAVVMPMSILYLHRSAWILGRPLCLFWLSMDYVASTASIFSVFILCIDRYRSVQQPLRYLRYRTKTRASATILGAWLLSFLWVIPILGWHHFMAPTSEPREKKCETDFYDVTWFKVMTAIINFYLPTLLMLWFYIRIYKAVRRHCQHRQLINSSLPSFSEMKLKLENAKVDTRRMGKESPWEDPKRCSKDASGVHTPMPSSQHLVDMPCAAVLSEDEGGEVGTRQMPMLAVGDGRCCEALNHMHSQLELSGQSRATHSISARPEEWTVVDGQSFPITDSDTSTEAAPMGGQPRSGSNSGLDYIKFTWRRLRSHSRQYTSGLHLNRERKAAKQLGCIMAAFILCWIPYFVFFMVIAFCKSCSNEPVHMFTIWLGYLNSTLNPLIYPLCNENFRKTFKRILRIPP
Outline: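 Isolated guinea pig ileum with atropine (0.5 μM) present. Agonist activity assayed up to 781 μM (0.1% histamine). Activity relative to histamine taken from cumulative dose–response curves. A 2+2 parallel assay was run for one compound.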

[2] = target: Histamine H2 receptor (Rattus norvegicus) (UniProt P25102); assay: In vivo antagonist activity against histamine H2-receptor in lumen-perfused stomach of atropinized (1 mg/kg) anesthetized rat gastric secretion at 128 ug/kg; -ve; format: functional, organism-based
Histamine H2 receptor (Rattus norvegicus), sequence (P25102 whole entry, the tested form may be a part): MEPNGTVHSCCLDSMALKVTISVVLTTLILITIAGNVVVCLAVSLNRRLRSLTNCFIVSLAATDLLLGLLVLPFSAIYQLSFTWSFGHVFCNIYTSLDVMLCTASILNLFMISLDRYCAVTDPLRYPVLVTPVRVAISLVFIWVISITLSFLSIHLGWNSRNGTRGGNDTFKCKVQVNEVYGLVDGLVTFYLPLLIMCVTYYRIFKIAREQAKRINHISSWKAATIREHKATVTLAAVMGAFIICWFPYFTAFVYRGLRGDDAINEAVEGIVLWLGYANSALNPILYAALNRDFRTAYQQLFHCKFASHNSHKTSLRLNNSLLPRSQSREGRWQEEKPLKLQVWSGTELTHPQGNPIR

[3] = target: Histamine H2 receptor (Rattus norvegicus) (UniProt P25102); assay: In vivo agonist activity against histamine H2-receptor in lumen-perfused stomach of atropinized (1 mg/kg) anesthetized rat gastric secretion at 64 ug/kg; -ve; format: functional, organism-based
Outline: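 In vivo, urethane-anaesthetised rat given atropine (1 mg kg⁻¹), lumen-perfused stomach, acid secretion as read-out. Compounds given intravenously as single doses and matched against single histamine doses (0.5–1 μM kg⁻¹).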

[4] = target: Histamine H1 receptor (Cavia porcellus) (UniProt P31389); assay: In vitro antagonist activity against histamine H1-receptor in guinea pig ileum in the presence of atropine (0.5 uM); format: functional, tissue-based
Outline: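 Isolated guinea pig ileum with atropine (0.5 μM) present. Antagonism measured against histamine (0.1–109 μM)-stimulated contraction. Cumulative dose–response curves plotted for active compounds at three dose levels (nine observations).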

[5] = target: Histamine H2 receptor (Cavia porcellus) (UniProt P47747); assay: Agonist activity was measured for histamine H2-receptor in guinea pig atrium; -ve; <0.1% of histamine (781 uM/L); format: functional, tissue-based; details: Cardiac atrium
Histamine H2 receptor (Cavia porcellus), sequence (P47747 whole entry, the tested form may be a part): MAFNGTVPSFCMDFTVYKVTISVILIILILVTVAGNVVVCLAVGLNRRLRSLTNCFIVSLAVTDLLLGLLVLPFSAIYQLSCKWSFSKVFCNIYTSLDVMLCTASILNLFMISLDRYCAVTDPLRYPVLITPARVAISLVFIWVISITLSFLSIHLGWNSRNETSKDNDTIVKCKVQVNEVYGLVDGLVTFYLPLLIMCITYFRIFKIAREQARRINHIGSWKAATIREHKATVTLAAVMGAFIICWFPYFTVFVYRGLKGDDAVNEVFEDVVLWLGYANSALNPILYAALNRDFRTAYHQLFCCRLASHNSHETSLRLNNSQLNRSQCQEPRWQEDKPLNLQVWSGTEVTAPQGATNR

[6] = target: Histamine H2 receptor (Cavia porcellus) (UniProt P47747); assay: Antagonist activity was measured for histamine H2-receptor in guinea pig atrium; -ve; 486 uM/L; format: functional, tissue-based; details: Cardiac atrium
Outline: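 Isolated guinea pig right atrium with propranolol (0.5 μM) present. Compounds tested as antagonists against histamine (0.2–781 μM) at up to 486 μM. Active compounds run at three dose levels (five observations).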

[7] = target: Histamine H2 receptor (Rattus norvegicus) (UniProt P25102); assay: In vivo agonist activity against histamine H2-receptor in lumen-perfused stomach of atropinized (1 mg/kg) anesthetized rat gastric secretion at 256 ug/kg; -ve; format: functional, organism-based
Outline: (§1)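 Urethane-anesthetized rat, atropinized (1 mg kg⁻¹), lumen-perfused stomach, acid output. Single intravenous doses of compound matched against histamine doses (0.5–1 μM kg⁻¹). Potency relative to histamine compared on peak responses.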

[8] = target: Histamine H2 receptor (Cavia porcellus) (UniProt P47747); assay: Antagonist activity was measured for histamine H2-receptor in guinea pig atrium; 486 uM/L; format: functional, tissue-based; details: Cardiac atrium
Outline: (§2)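 Guinea pig right atrium in vitro, propranolol (0.5 μM) present. Test compounds given up to 486 μM against histamine (0.2–781 μM). Any active compound was run at three dose levels (five observations).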

[9] = target: Histamine H2 receptor (Cavia porcellus) (UniProt P47747); assay: Antagonist activity was measured for histamine H2-receptor in guinea pig atrium; -ve; format: functional, tissue-based; details: Cardiac atrium; outline: as §2
[10] = target: Histamine H2 receptor (Rattus norvegicus) (UniProt P25102); assay: In vivo agonist activity against histamine H2-receptor in lumen-perfused stomach of atropinized (1 mg/kg) anesthetized rat gastric secretion at 187 ug/kg; -ve; format: functional, organism-based; outline: as §1
[11] = target: Histamine H1 receptor (Cavia porcellus) (UniProt P31389); assay: In vitro agonist activity against histamine H1-receptor in guinea pig ileum in the presence of atropine (0.5 uM) relative to histamine; format: functional, tissue-based
Outline: (§3)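 Isolated guinea pig ileum contraction with atropine (0.5 μM). Agonism tested up to 781 μM (0.1% histamine). Relative activity came from cumulative dose–response curves; one compound was run as a 2+2 parallel assay.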

[12] = target: Histamine H2 receptor (Rattus norvegicus) (UniProt P25102); assay: In vivo agonist activity against histamine H2-receptor in lumen-perfused stomach of atropinized (1 mg/kg) anesthetized rat gastric secretion at 128 ug/kg; -ve; format: functional, organism-based; outline: as §1
[13] = target: Histamine H1 receptor (Cavia porcellus) (UniProt P31389); assay: In vitro antagonist activity against histamine H1 receptor in guinea pig ileum in the presence of atropine (0.5 uM); format: functional, tissue-based
Outline: (§4)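 Guinea pig ileum in vitro with atropine (0.5 μM) present. Compounds tested against histamine-stimulated contraction (histamine 0.1–109 μM). Cumulative dose–response curves plotted for active compounds at three dose levels (nine observations); pA2 derived.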

[14] = target: Histamine H1 receptor (Cavia porcellus) (UniProt P31389); assay: In vitro agonist activity against histamine H1 receptor in guinea pig ileum in the presence of atropine (0.5 uM) relative to histamine; -ve; <0.1% of histamine (781 uM/L); format: functional, tissue-based; outline: as §3
[15] = target: Histamine H2 receptor (Cavia porcellus) (UniProt P47747); assay: Antagonist activity was measured for histamine H2-receptor in guinea pig atrium.; format: functional, tissue-based; details: Cardiac atrium; outline: as §2
[16] = target: Histamine H2 receptor (Rattus norvegicus) (UniProt P25102); assay: In vivo antagonist activity against histamine H2-receptor in lumen-perfused stomach of atropinized (1 mg/kg) anesthetized rat gastric secretion at 256 ug/kg; -ve; format: functional, organism-based
[17] = target: Histamine H2 receptor (Rattus norvegicus) (UniProt P25102); assay: In vivo agonist activity against histamine H2-receptor in lumen-perfused stomach of atropinized (1 mg/kg) anesthetized rat gastric secretion; format: functional, organism-based; outline: as §1
[18] = target: Histamine H1 receptor (Cavia porcellus) (UniProt P31389); assay: In vitro agonist activity against histamine H1-receptor in guinea pig ileum in the presence of atropine (0.5 uM) relative to histamine.; format: functional, tissue-based; outline: as §3
[19] = target: Histamine H2 receptor (Rattus norvegicus) (UniProt P25102); assay: In vivo antagonist activity against histamine H2-receptor in lumen-perfused stomach of atropinized (1 mg/kg) anesthetized rat gastric secretion at 187 ug/kg; weak inhibition; format: functional, organism-based; details: filed as antagonist
[20] = target: Histamine H2 receptor (Cavia porcellus) (UniProt P47747); assay: Agonist activity was measured for histamine H2-receptor in guinea pig atrium.; format: functional, tissue-based; details: Cardiac atrium
[21] = target: Histamine H2 receptor (Rattus norvegicus) (UniProt P25102); assay: In vivo antagonist activity against histamine H2-receptor in lumen-perfused stomach of atropinized (1 mg/kg) anesthetized rat gastric secretion at 512 ug/kg; -ve; format: functional, organism-based
[22] = target: Histamine H1 receptor (Cavia porcellus) (UniProt P31389); assay: In vitro antagonist activity against histamine H1-receptor in guinea pig ileum in the presence of atropine (0.5 uM).; format: functional, tissue-based; outline: as §4
[23] = target: Histamine H2 receptor (Rattus norvegicus) (UniProt P25102); assay: In vivo agonist activity against histamine H2-receptor in lumen-perfused stomach of atropinized (1 mg/kg) anesthetized rat gastric secretion at 512 ug/kg; -ve; format: functional, organism-based; outline: as §1
[24] = target: Histamine H2 receptor (Cavia porcellus) (UniProt P47747); assay: Agonist activity was measured for histamine H2-receptor in guinea pig atrium; format: functional, tissue-based; details: Cardiac atrium

NCCc1[nH]cnc1Cc1ccccc1
Agonist activity [1]: inactive
Antagonist activity [2]: inactive
Agonist activity [3]: inactive
Antagonist activity [4]: 4.4 pA2
Agonist activity [5]: inactive
Antagonist activity [6]: < 3.3

NCCc1cncn1Cc1ccccc1
Agonist activity [1]: inactive
Antagonist activity [2]: inactive
Agonist activity [7]: inactive
Antagonist activity [4]: 3.6 pA2
Agonist activity [5]: inactive
Antagonist activity [8]: < 3.3

NCCc1c[nH]c(Cc2ccccc2)n1
Antagonist activity [2]: inactive
Antagonist activity [9]: < 3.3
Agonist activity [10]: inactive
Agonist activity [11]: 2.3
Agonist activity [5]: inactive

NCCc1ncn(Cc2ccccc2)c1Cc1ccccc1
Agonist activity [12]: inactive
Antagonist activity [2]: inactive
Antagonist activity [13]: 4.7 pA2
Agonist activity [14]: inactive
Agonist activity [5]: inactive
Antagonist activity [15]: 4.35

NCCc1cn(Cc2ccccc2)cn1
Antagonist activity [16]: inactive
Agonist activity [11]: 0.4
Agonist activity [5]: inactive
Agonist activity [17]: 3
Antagonist activity [8]: < 3.3

c1ccc(CNCCc2c[nH]cn2)cc1
Agonist activity [18]: 0.4
Antagonist activity [19]: Partial antagonist
Agonist activity [17]: 0.5
Antagonist activity [8]: < 3.3
Agonist activity [20]: 0.7

NCC(Cc1ccccc1)c1c[nH]cn1 (centres undefined)
Antagonist activity [21]: inactive
Antagonist activity [22]: 4 pA2
Agonist activity [18]: 0.1
Agonist activity [23]: inactive
Antagonist activity [8]: < 3.3
Agonist activity [24]: 1
